Experiment [1] deals with T1, CREB-binding protein (Homo sapiens, UniProt Q92793). Kind of experiment: Inhibition of CBP BRD (unknown origin) by TR-FRET assay. On the technique in general: In TR-FRET formats the signal depends on donor and acceptor labels being close together.
Target sequence in this assay (Q92793 whole entry): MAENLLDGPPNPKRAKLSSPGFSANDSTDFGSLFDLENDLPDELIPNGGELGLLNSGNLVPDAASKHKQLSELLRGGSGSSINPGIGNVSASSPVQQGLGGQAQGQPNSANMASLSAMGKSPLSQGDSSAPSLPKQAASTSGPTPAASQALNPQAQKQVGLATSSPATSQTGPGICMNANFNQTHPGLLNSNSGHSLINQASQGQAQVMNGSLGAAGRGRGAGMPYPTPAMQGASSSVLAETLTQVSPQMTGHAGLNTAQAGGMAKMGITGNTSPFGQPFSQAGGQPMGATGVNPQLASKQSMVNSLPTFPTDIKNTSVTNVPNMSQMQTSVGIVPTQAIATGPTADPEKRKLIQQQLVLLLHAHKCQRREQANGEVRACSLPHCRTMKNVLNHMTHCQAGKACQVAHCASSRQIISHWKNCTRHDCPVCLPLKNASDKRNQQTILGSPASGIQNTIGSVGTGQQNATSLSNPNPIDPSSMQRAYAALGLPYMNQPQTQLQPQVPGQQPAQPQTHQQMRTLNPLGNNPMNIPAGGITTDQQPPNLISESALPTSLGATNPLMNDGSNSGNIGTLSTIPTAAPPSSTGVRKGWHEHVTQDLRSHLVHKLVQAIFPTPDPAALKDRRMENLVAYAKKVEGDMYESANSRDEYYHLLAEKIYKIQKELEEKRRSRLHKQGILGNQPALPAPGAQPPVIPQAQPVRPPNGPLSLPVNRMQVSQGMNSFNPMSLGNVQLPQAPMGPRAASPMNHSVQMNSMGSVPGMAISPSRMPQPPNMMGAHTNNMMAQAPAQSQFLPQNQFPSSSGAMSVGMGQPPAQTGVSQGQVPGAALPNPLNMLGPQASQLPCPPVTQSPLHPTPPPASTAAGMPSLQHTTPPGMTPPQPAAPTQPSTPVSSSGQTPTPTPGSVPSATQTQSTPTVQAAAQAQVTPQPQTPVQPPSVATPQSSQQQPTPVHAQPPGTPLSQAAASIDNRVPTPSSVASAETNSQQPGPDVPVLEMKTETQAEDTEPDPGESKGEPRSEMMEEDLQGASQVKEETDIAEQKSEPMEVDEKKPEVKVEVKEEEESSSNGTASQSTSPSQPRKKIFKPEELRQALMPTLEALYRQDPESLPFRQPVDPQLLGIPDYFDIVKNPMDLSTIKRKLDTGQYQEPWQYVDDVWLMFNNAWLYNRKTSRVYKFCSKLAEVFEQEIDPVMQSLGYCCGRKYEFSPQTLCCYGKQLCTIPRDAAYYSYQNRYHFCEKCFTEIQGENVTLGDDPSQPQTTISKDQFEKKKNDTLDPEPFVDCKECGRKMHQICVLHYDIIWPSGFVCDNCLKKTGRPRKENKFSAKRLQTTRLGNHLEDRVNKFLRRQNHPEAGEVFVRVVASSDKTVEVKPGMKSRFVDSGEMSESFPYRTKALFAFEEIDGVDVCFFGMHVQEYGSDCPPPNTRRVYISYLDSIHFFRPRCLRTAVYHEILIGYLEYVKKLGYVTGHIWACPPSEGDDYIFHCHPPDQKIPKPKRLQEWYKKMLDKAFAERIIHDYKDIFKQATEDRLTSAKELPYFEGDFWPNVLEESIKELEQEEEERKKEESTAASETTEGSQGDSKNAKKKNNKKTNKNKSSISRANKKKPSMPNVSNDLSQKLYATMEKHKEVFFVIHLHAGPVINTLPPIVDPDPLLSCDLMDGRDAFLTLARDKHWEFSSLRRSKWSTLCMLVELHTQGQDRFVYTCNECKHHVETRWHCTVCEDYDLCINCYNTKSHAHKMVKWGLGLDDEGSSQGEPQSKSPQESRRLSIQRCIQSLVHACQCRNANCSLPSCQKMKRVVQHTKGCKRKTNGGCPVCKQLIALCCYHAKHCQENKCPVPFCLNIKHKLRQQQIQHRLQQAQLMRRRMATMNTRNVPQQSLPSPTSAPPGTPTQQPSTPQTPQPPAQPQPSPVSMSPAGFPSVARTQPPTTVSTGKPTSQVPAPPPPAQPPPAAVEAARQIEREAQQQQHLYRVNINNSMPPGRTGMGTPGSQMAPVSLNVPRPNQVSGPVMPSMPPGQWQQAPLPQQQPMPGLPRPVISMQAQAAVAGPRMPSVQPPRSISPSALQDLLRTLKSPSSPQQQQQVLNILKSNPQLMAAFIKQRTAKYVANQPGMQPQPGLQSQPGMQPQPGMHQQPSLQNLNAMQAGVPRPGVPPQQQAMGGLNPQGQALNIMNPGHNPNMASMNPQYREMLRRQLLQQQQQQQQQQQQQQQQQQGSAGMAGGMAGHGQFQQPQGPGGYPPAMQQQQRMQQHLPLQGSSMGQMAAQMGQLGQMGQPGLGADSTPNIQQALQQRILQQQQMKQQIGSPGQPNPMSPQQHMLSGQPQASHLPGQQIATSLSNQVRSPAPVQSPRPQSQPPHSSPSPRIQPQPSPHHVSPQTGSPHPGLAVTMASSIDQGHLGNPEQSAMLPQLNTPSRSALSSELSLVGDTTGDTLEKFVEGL
Experiment [2] has as its system MV4-11. Description: Antiproliferative activity against human MV4-11 cells at 6.25 uM incubated for 6 days relative to control. The class given is functional. Particulars: MV4-11, 144 h, time 6 day. The gist of the method: (§1)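 MV4-11 AML cells exposed to test agent at 6.25 or 1.56 µM for 6 days; viability read as percent growth inhibition versus control; inhibition rates are means of at least two determinations.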

Experiment [3] relates to MV4-11. Kind of experiment: Antiproliferative activity against human MV4-11 cells at 1.56 uM incubated for 6 days relative to control. Conditions: MV4-11, 144 h, time 6 day. It is filed as functional. The gist of the method: as §1
Experiment [4] concerns the target T2, Bromodomain-containing protein 4 (Homo sapiens, UniProt O60885). Description: Inhibition of BRD4 BD1 (unknown origin) by ALPHAScreen assay. A general note: In Alpha technology, singlet oxygen from a donor bead excites a nearby acceptor bead.
For experiment [5], the target named is T2, Bromodomain-containing protein 4. Description: Inhibition of BRD4 BD2 (unknown origin) by ALPHAScreen assay.
In experiment [6] the target is T1, CREB-binding protein. Kind of experiment: Inhibition of GST-tagged CBP BRD (unknown origin) incubated for 30 mins by HTRF assay.
Target sequence in this assay (Q92793 whole entry): as above
The test system of experiment [7] is MV4-11. Description: Antiproliferative activity against human MV4-11 cells incubated for 6 days relative to control. The class given is functional, cell-based. Particulars: MV4-11, 144 h. An outline of the steps:
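MV4-11 cells treated for 6 days; IC50 derived for agents giving over 50% growth inhibition at 1.56 µM; values reported with ± error.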

Experiment [8] addresses T1, CREB-binding protein. Description: Binding affinity to CBP BRD (unknown origin) by microscale thermophoresis assay. Background: MST reads how a fluorescent partner responds to local heating, with and without ligand.
Target sequence in this assay (Q92793 whole entry): as above
The target of experiment [9] is T1, CREB-binding protein. Description: Inhibition of CBP in human MV4-11 cells assessed as decrease in c-myc protein expression incubated for 12 hrs by Western blot analysis. The class given is cell-based. Particulars: dose microM 0.25-2, time 12.0 hrs. An outline of the steps: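 MV4-11 cells treated at 0, 0.25, 0.5, 1 and 2 µM for 12 h; c-Myc protein level assessed by Western blot.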
Target sequence in this assay (Q92793 2-2442 limits assumed): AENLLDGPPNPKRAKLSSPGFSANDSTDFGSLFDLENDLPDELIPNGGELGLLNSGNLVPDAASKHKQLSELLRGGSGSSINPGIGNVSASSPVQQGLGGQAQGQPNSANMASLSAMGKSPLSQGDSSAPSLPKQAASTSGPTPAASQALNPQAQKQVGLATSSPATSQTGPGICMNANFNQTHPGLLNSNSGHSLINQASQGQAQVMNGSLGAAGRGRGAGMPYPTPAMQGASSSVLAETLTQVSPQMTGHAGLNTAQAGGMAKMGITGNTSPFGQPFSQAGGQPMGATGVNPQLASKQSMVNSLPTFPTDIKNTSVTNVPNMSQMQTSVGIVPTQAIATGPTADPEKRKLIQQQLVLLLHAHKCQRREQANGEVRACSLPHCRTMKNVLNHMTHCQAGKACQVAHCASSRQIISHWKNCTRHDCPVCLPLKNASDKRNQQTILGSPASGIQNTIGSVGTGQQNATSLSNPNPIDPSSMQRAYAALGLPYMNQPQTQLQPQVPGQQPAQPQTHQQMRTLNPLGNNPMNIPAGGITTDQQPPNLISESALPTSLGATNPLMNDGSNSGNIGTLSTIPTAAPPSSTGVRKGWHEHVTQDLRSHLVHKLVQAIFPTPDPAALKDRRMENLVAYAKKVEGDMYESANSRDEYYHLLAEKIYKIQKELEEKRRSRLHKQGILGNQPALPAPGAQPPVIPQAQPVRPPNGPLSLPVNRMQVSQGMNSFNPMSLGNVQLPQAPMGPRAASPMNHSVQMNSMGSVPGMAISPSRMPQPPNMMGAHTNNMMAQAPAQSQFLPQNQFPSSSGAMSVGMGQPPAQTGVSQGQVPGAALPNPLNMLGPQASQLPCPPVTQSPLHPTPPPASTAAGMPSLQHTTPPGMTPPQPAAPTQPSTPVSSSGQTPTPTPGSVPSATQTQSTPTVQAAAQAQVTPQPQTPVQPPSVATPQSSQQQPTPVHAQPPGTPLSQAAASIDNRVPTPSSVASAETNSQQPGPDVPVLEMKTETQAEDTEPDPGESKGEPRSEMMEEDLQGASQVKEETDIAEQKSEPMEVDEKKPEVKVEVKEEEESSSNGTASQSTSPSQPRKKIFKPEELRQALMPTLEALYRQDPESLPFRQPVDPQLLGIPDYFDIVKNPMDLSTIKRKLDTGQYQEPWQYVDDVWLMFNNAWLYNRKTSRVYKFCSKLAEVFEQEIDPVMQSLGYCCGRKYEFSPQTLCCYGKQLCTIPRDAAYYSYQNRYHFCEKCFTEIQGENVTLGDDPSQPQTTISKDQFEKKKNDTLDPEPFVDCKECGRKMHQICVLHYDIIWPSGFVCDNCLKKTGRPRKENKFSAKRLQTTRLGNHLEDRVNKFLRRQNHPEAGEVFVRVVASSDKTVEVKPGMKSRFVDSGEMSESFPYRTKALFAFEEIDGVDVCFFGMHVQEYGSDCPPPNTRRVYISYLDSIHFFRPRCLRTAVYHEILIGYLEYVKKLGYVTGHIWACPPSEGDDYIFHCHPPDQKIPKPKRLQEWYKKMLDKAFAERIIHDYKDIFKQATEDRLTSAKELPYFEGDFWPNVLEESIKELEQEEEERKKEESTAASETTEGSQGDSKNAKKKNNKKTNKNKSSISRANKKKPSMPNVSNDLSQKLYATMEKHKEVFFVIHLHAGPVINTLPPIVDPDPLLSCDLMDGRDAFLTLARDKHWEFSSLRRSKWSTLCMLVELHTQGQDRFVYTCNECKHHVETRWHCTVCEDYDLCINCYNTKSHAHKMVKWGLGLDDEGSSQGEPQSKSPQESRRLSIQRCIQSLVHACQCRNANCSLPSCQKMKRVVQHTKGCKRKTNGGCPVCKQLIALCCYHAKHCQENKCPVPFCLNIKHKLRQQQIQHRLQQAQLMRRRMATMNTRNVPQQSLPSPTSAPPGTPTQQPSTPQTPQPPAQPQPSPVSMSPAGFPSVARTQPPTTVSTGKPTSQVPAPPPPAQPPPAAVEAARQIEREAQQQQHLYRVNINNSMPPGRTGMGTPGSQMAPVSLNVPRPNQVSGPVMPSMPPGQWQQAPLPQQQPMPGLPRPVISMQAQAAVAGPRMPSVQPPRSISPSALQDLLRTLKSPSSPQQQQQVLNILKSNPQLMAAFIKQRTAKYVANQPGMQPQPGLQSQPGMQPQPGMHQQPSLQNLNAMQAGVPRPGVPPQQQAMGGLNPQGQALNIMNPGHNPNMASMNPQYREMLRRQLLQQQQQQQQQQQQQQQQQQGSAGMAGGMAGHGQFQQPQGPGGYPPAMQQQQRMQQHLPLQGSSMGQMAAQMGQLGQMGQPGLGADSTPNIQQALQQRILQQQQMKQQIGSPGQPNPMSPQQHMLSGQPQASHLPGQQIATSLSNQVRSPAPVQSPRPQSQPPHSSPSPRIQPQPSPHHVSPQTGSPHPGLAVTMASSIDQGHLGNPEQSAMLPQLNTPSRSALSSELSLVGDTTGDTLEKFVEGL

The species entered for experiment [10] is Homo sapiens. Description: Selectivity index, ratio of IC50 for BR4 BD1 (unknown origin) to IC50 for CBP BRD (unknown origin).
Experiment [11] is filed under the species Homo sapiens. Kind of experiment: Selectivity index, ratio of IC50 for BR4 BD2 (unknown origin) to IC50 for CBP BRD (unknown origin).

The structures appear in SMILES notation. pIC50, pKd: −log10 of the molar value. Bounds are passed on as bounds.

In general, pIC50 refers to the IC50 on a negative log10 scale, so that one unit is a factor of ten. Lower therefore signals a large IC50. One may read the inhibition as the change of the read-out against control, counted positive when it falls. Molecule `CNC(=O)N1CCCc2ccc(NC(=O)c3ccc(-c4ccn(C(C)=O)n4)cc3)cc21` showed a pIC50 at CREB-binding protein [1] of 7.28. Further, the inhibition at 6.25 µM with MV4-11 [2] was found to be 91.3%. This molecule had an inhibition at 1.56 µM in the experiment with MV4-11 [3] of 35.8%.
In the same order, the values of `CNC(=O)N1CCCc2ccc(NC(=O)c3cccc(-c4ccn(S(C)(=O)=O)n4)c3)cc21` are 6.99, 37% and 4.03%.
As to `C[C@@H]1CC(=O)Nc2cccc(-c3ccc4c(c3)c(-c3cnn(C)c3)nn4C)c2N1`, the pIC50 was 4.92 in experiment [4] and 4.73 in [5].
Consider `COC(=O)N1CCCc2ccc(NC(=O)C3CC=CCC3C(=O)O)cc21` (centres undefined), for which, at CREB-binding protein [6], the negative logarithm of the IC50 (pIC50) is 5.64.
Turning to `CNC(=O)N1CCCc2ccc(NC(=O)c3ccc(-c4cnn(C)c4)cc3)cc21`, the pIC50 at CREB-binding protein [1] is 7.43; in the experiment with MV4-11 [7], 6.14. For the same molecule, 6.25 µM produced 94.4% inhibition in the experiment with MV4-11 [2]. This molecule also showed an inhibition at 1.56 µM in the experiment on MV4-11 [3] of 77.3%.
For the molecule `CNC(=O)N1CCCc2ccc(NC(=O)c3cccc(-c4ccn(C)n4)c3)cc21`, the pIC50 on CREB-binding protein [1] was 7.34; in the experiment on MV4-11 [7] it was 6.01. This molecule also registered an inhibition at 6.25 µM with MV4-11 [2] of 99.5%. This molecule showed an inhibition at 1.56 µM in the experiment with MV4-11 [3] of 70.5%.
With `CNC(=O)N1CCCc2ccc(NC(=O)c3ccc(-c4ccncc4)cc3)cc21`, at CREB-binding protein [1], the pIC50 is 7.05. This molecule also returned an inhibition at 6.25 µM with MV4-11 [2] of 88.7%. In the experiment on MV4-11 [3], this molecule came in with an inhibition at 1.56 µM of 37.6%.
With `CNC(=O)N1CCCc2ccc(NC(=O)c3ccc(-c4cccnc4)cc3)cc21`, the pIC50 at CREB-binding protein [1] was 7.27; in the experiment with MV4-11 [7], 5.94. In the experiment on MV4-11 [2], this molecule showed an inhibition at 6.25 µM of 92.1%. Further, the inhibition at 1.56 µM in the experiment with MV4-11 [3] came out at 62.5%.
As for `CNC(=O)N1CCCc2ccc(NC(=O)c3cccc(-c4cnn(C(C)=O)c4)c3)cc21`, at CREB-binding protein [1], the negative-log IC50 (pIC50) was 7.12. For the same molecule, in the experiment on MV4-11 [2], the inhibition at 6.25 µM stood at 82%. This molecule also showed an inhibition at 1.56 µM in the experiment with MV4-11 [3] of 33.5%.
For the molecule `CNC(=O)N1CCCc2ccc(NC(=O)c3cccc(-c4cn[nH]c4)c3)cc21`, the pIC50 at CREB-binding protein [1] was 7.04. The molecule also had an inhibition at 6.25 µM with MV4-11 [2] of 77.7%. This molecule returned an inhibition at 1.56 µM in the experiment with MV4-11 [3] of 27.9%.
In the same order, the values of `CNC(=O)N1CCCc2ccc(NC(=O)c3ccc(-c4cnn(S(C)(=O)=O)c4)cc3)cc21` are 7.03, 40.2% and 4.5%.
`CNC(=O)N1CCCc2ccc(NC(=O)c3ccccc3-c3ccccc3)cc21` showed a negative logarithm of the IC50 (pIC50) at CREB-binding protein [6] of 6.67. Also, the inhibition at 6.25 µM in the experiment with MV4-11 [2] came to 1.39%. The inhibition at 1.56 µM in the experiment with MV4-11 [3] turned out to be 2.83%.
Take `CNC(=O)N1CCCc2ccc(NC(=O)c3ccc(-c4cnn(C(C)=O)c4)cc3)cc21`: the negative logarithm of the IC50 (pIC50) on CREB-binding protein [1] was 7.07. In the experiment on MV4-11 [2], this molecule displayed an inhibition at 6.25 µM of 83.8%. Testing at 1.56 µM in the experiment on MV4-11 [3] gave an inhibition of 23.9%.
In the same order, the values of `CNC(=O)N1CCCc2ccc(NC(=O)c3cccc(-c4ccn(C(C)=O)n4)c3)cc21` are 7.02, 87.6% and 27.6%.
`CNC(=O)N1CCCc2ccc(NC(=O)c3cccc(-c4cnn(C)c4)c3)cc21`: the pIC50 on CREB-binding protein [1] was 7.26; with MV4-11 [7], 5.98. The molecule also showed an inhibition at 6.25 µM with MV4-11 [2] of 93.5%. The molecule further showed an inhibition at 1.56 µM with MV4-11 [3] of 71.2%.
`CNC(=O)N1CCCc2ccc(NC(=O)c3ccc(-c4ccn(S(C)(=O)=O)n4)cc3)cc21` had a negative-log IC50 (pIC50) at CREB-binding protein [1] of 7.13. For the same molecule, in the experiment with MV4-11 [2], the inhibition at 6.25 µM turned out to be 57.2%. In the experiment on MV4-11 [3], this molecule had an inhibition at 1.56 µM of 8.81%.
In the same order, the values of `CNC(=O)N1CCCc2ccc(NC(=O)c3ccc(-c4ccccn4)cc3)cc21` are 6.99, 79.2% and 31.9%.
For `CNC(=O)N1CCCc2ccc(NC(=O)c3ccc(-c4ccn(C)n4)cc3)cc21`, the negative logarithm of the IC50 (pIC50) at CREB-binding protein [1] is 7.40; in the experiment with MV4-11 [7], 6.08. The molecule further came in with an inhibition at 6.25 µM with MV4-11 [2] of 97%. The molecule further had an inhibition at 1.56 µM in the experiment on MV4-11 [3] of 72.2%.
As for `CNC(=O)N1CCCc2ccc(NC(=O)c3cccc(-c4cc[nH]n4)c3)cc21`, the negative-log IC50 (pIC50) on CREB-binding protein [1] is 7.03. Moreover, the inhibition at 6.25 µM in the experiment on MV4-11 [2] amounted to 89.7%. In the experiment with MV4-11 [3], this molecule returned an inhibition at 1.56 µM of 27.3%.
Take `CNC(=O)N1CCCc2ccc(NC(=O)c3cccc(-c4ccccc4)c3)cc21`: at CREB-binding protein [6], the negative-log IC50 (pIC50) was 5.08. For the same molecule, in the experiment with MV4-11 [2], the inhibition at 6.25 µM was 60.4%. For the same molecule, in the experiment with MV4-11 [3], the inhibition at 1.56 µM worked out at 10.7%.
What is called pKd is the Kd on a negative log10 scale, so that one unit is a factor of ten. High values mean a low Kd, low ones a high Kd. On to `CNC(=O)N1CCCc2ccc(NC(=O)c3ccc(-c4cc[nH]n4)cc3)cc21`, for which the negative logarithm of the IC50 (pIC50) in experiment [4] was 5.08; on CREB-binding protein [1] it was 7.71; in experiment [5], 4.72; in the experiment on MV4-11 [7], 6.26. Further, the pKd at CREB-binding protein [8] was 7.60. Further, in the experiment on MV4-11 [2], at 6.25 µM the inhibition was 99.1%. In the experiment on MV4-11 [3], this molecule gave an inhibition at 1.56 µM of 92.5%. The inhibition entry at CREB-binding protein [9] was “Dose-dependent effect”. The Ratio IC50 in the experiment listed under Homo sapiens [10] and in the experiment filed under Homo sapiens [11] was above 400 in each case.
`CNC(=O)N1CCCc2ccc(NC(=O)c3ccc(-c4ccccc4)cc3)cc21` showed a pIC50 at CREB-binding protein [1] of 6.71. The same molecule returned an inhibition at 6.25 µM in the experiment on MV4-11 [2] of 74.3%. In the experiment with MV4-11 [3], the inhibition at 1.56 µM came out at 19.6%.
On CREB-binding protein [1], `CNC(=O)N1CCCc2ccc(NC(=O)c3cccc(-c4cnn(S(C)(=O)=O)c4)c3)cc21` had a pIC50 of 6.54. In addition, the inhibition at 6.25 µM with MV4-11 [2] came out at 18%. In the experiment with MV4-11 [3], this molecule came in with an inhibition at 1.56 µM of 1.6%.
`CNC(=O)N1CCCc2ccc(NC(=O)c3ccc(-c4cn[nH]c4)cc3)cc21`: the negative logarithm of the IC50 (pIC50) on CREB-binding protein [1] was 7.32; in the experiment on MV4-11 [7], 6.06. In the experiment with MV4-11 [2], this molecule returned an inhibition at 6.25 µM of 98.3%. Moreover, the inhibition at 1.56 µM with MV4-11 [3] stood at 73.5%.
In the case of `CNC(=O)N1CCCc2ccc(NC(=O)c3cccc(-c4ccncc4)c3)cc21`, the pIC50 at CREB-binding protein [6] and at CREB-binding protein [1] was 7.20 in each case.

These data come from ChEMBL document CHEMBL4699476, “Structure-based drug optimization and biological evaluation of tetrahydroquinolin derivatives as selective and potent CBP bromodomain inhibitors” (Bioorg Med Chem Lett, 2020).
